Source: ChEMBL document CHEMBL2169747, “Synthesis and biological properties of highly sequence-specific-alkylating N-methylpyrrole-N-methylimidazole polyamide conjugates” (J Med Chem, 2012)
Activity calls are given as the source filed them. The rule behind the calls is not given here.

How the values were obtained:
[1] = system: A549; assay: Downregulation of SUPT3H gene expression in human A549 cells at 34 nM after 12 hrs by microarray analysis relative to control; assay type: functional
How it was run: (§1)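 A549 cells (RPMI-1640, 10% heat-inactivated FBS, penicillin/streptomycin, 37 °C, 5% CO2) seeded at 4 × 10^5 per 60 mm dish. Exposed 12 h to conjugate at 21, 26, 34 or 100 nM in medium with 0.1% DMSO, against 0.1% DMSO control. Whole-genome (~25 000 genes) expression profiled by microarray.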

[2] = system: A549; assay: Upregulation of GADD45A gene expression in human A549 cells at 34 nM after 12 hrs by microarray analysis relative to control; assay type: functional
How it was run: (§2)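 4 ×10^5 A549 cells seeded per 60 mm dish and treated 12 h with conjugate (21, 26, 34 or 100 nM) in medium; control medium contained 0.1% DMSO, with conjugates added as 0.1% DMSO solutions. Whole human genome (~25 000 genes) expression profiled by microarray against the DMSO control. A549 culture: RPMI-1640 with 10% heat-inactivated FBS, penicillin/streptomycin, 37 °C, 5% CO2.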

[3] = system: A549; assay: Downregulation of LAMA2 gene expression in human A549 cells at 34 nM after 12 hrs by microarray analysis relative to control; assay type: functional
How it was run: (§3)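 A549 cells, 4 × 10^5 per 60 mm dish, were exposed to conjugate for 12 h in medium with 0.1% DMSO; vehicle control was 0.1% DMSO. Whole human genome (~25 000 genes) expression was profiled by microarray and expression compared with the control.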

[4] = system: A549; assay: Downregulation of Q8N570 gene expression in human A549 cells at 34 nM after 12 hrs by microarray analysis relative to control; assay type: functional; how it was run: as §1
[5] = system: A549; assay: Downregulation of PTPRK gene expression in human A549 cells at 34 nM after 12 hrs by microarray analysis relative to control; assay type: functional; how it was run: as §1
[6] = system: A549; assay: Upregulation of NP_997213.1 gene expression in human A549 cells at 34 nM after 12 hrs by microarray analysis relative to control; assay type: functional; how it was run: as §2
[7] = system: A549; assay: Upregulation of HES2 gene expression in human A549 cells at 34 nM after 12 hrs by microarray analysis relative to control; assay type: functional; how it was run: as §2
[8] = system: A549; assay: Upregulation of MDM2 gene expression in human A549 cells at 34 nM after 12 hrs by microarray analysis relative to control; assay type: functional; how it was run: as §2
[9] = system: A549; assay: Upregulation of U124 gene expression in human A549 cells at 34 nM after 12 hrs by microarray analysis relative to control; assay type: functional; how it was run: as §2
[10] = system: A549; assay: Upregulation of CDKN1A gene expression in human A549 cells at 34 nM after 12 hrs by microarray analysis relative to control; assay type: functional; how it was run: as §2
[11] = system: A549; assay: Downregulation of Q9P223 gene expression in human A549 cells at 34 nM after 12 hrs by microarray analysis relative to control; assay type: functional; how it was run: as §1
[12] = system: A549; assay: Downregulation of SMYD3 gene expression in human A549 cells at 34 nM after 12 hrs by microarray analysis relative to control; assay type: functional; how it was run: as §1
[13] = system: A549; assay: Downregulation of NP_115632.1 gene expression in human A549 cells at 34 nM after 12 hrs by microarray analysis relative to control; assay type: functional; how it was run: as §3
[14] = system: A549; assay: Downregulation of OR1C1 gene expression in human A549 cells at 34 nM after 12 hrs by microarray analysis relative to control; assay type: functional; how it was run: as §1
[15] = system: A549; assay: Downregulation of DPYD gene expression in human A549 cells at 34 nM after 12 hrs by microarray analysis relative to control; assay type: functional; how it was run: as §3
[16] = system: A549; assay: Upregulation of BBC3 gene expression in human A549 cells at 34 nM after 12 hrs by microarray analysis relative to control; assay type: functional; how it was run: as §1
[17] = system: A549; assay: Downregulation of GPX6 gene expression in human A549 cells at 34 nM after 12 hrs by microarray analysis relative to control; assay type: functional; how it was run: as §3
[18] = system: A549; assay: Downregulation of ZNF407 gene expression in human A549 cells at 34 nM after 12 hrs by microarray analysis relative to control; assay type: functional; how it was run: as §1
[19] = system: A549; assay: Downregulation of Q8NBA2 gene expression in human A549 cells at 34 nM after 12 hrs by microarray analysis relative to control; assay type: functional; how it was run: as §1
[20] = system: A549; assay: Upregulation of RRAD gene expression in human A549 cells at 26 nM after 12 hrs by microarray analysis relative to control; assay type: functional; how it was run: as §2
[21] = system: DU-145; assay: Antitumor activity against human DU145 cells xenografted in BALB/c-nu/nu mouse assessed as effect on tumor growth at 1.6 mg/kg, iv administered as liposomal conjugate for 14 days; assay type: functional, organism-based; design: dose 1.6 mg/kg
How it was run: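 Male BALB/c-nu/nu mice (5 weeks, 15−22 g) with subcutaneous right-subaxillary A549 or DU145 xenografts (3 × 10^6 cells/mouse), grouped by tumor size. Liposomes were made from a lipid film hydrated in water and bath-sonicated 2 h, giving 330 μg/mL conjugate in 17 mM lipid. A single 125 μL intravenous dose (41 μg/mouse) was given on day 0. Tumor size and weight were read every other day for 14 days. n = 5 or 6.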

[22] = system: A549; assay: Downregulation of EPM2A gene expression in human A549 cells at 26 nM after 12 hrs by microarray analysis relative to control; assay type: functional; how it was run: as §3
[23] = system: A549; assay: Upregulation of PPM1D gene expression in human A549 cells at 26 nM after 12 hrs by microarray analysis relative to control; assay type: functional; how it was run: as §2
[24] = system: A549; assay: Downregulation of Q9Y6Z5 gene expression in human A549 cells at 26 nM after 12 hrs by microarray analysis relative to control; assay type: functional; how it was run: as §1
[25] = system: A549; assay: Downregulation of Q8N570 gene expression in human A549 cells at 26 nM after 12 hrs by microarray analysis relative to control; assay type: functional; how it was run: as §1
[26] = system: A549; assay: Upregulation of BTG2 gene expression in human A549 cells at 26 nM after 12 hrs by microarray analysis relative to control; assay type: functional; how it was run: as §2
[27] = system: A549; assay: Upregulation of SPESP1 gene expression in human A549 cells at 26 nM after 12 hrs by microarray analysis relative to control; assay type: functional; how it was run: as §2
[28] = system: A549; assay: Downregulation of HS2ST1 gene expression in human A549 cells at 26 nM after 12 hrs by microarray analysis relative to control; assay type: functional; how it was run: as §3
[29] = system: A549; assay: Downregulation of NBEA gene expression in human A549 cells at 26 nM after 12 hrs by microarray analysis relative to control; assay type: functional; how it was run: as §3
[30] = system: A549; assay: Downregulation of DPYD gene expression in human A549 cells at 26 nM after 12 hrs by microarray analysis relative to control; assay type: functional; how it was run: as §3
[31] = system: A549; assay: Upregulation of GADD45A gene expression in human A549 cells at 26 nM after 12 hrs by microarray analysis relative to control; assay type: functional; how it was run: as §2
[32] = system: A549; assay: Downregulation of SEMA3E gene expression in human A549 cells at 26 nM after 12 hrs by microarray analysis relative to control; assay type: functional; how it was run: as §1
[33] = system: A549; assay: Downregulation of SLC4A4 gene expression in human A549 cells at 26 nM after 12 hrs by microarray analysis relative to control; assay type: functional; how it was run: as §1
[34] = system: A549; assay: Downregulation of ACTG gene expression in human A549 cells at 26 nM after 12 hrs by microarray analysis relative to control; assay type: functional; how it was run: as §3
[35] = system: A549; assay: Upregulation of HES2 gene expression in human A549 cells at 26 nM after 12 hrs by microarray analysis relative to control; assay type: functional; how it was run: as §2

## CC(=O)Nc1cn(C)c(C(=O)Nc2cn(C)c(C(=O)Nc3cc(C(=O)NCCC(=O)Nc4cc(C(=O)NCCCC(=O)Nc5cn(C)c(C(=O)NCCC(=O)Nc6cn(C)c(C(=O)Nc7ccc8[nH]c(C(=O)N9CC(CCl)c%10c9cc(O)c9ccccc%109)cc8c7)n6)n5)n(C)c4)n(C)c3)n2)n1 (racemic)
[1]
  fold change (FC): 0.231
[2]
  fold change (FC): 5.9
[3]
  fold change (FC): 0.3
[4]
  fold change (FC): 0.186
[5]
  fold change (FC): 0.189
[6]
  fold change (FC): 6
[7]
  fold change (FC): 8.2
[8]
  fold change (FC): 8.9
[9]
  fold change (FC): 5.6
[10]
  fold change (FC): 7.8
[11]
  fold change (FC): 0.258
[12]
  fold change (FC): 0.291
[13]
  fold change (FC): 0.273
[14]
  fold change (FC): 0.324
[15]
  fold change (FC): 0.103
[16]
  fold change (FC): 8.5
[17]
  fold change (FC): 0.322
[18]
  fold change (FC): 0.241
[19]
  fold change (FC): 0.276

## CC(=O)Nc1cn(C)c(C(=O)Nc2cc(C(=O)Nc3cc(C(=O)NCCC(=O)Nc4cc(C(=O)NCCCC(=O)Nc5cc(C(=O)NCCC(=O)Nc6cn(C)c(C(=O)Nc7ccc8[nH]c(C(=O)N9CC(CCl)c%10c9cc(O)c9ccccc%109)cc8c7)n6)n(C)c5)n(C)c4)n(C)c3)n(C)c2)n1 (racemic)
[20]
  fold change (FC): 6
[21]
  Activity: Active
[22]
  fold change (FC): 0.353
[23]
  fold change (FC): 5.7
[24]
  fold change (FC): 0.356
[25]
  fold change (FC): 0.283
[26]
  fold change (FC): 10.1
[27]
  fold change (FC): 11
[28]
  fold change (FC): 0.329
[29]
  fold change (FC): 0.339
[30]
  fold change (FC): 0.115
[31]
  fold change (FC): 7
[32]
  fold change (FC): 0.353
[33]
  fold change (FC): 0.273
[34]
  fold change (FC): 0.311
[35]
  fold change (FC): 9.4
